# High-throughput results (PubChem BioAssay)
# Rpn11 inh – blocks the human proteasome subunit Rpn11; O00487; human 26S proteasome, Ub4-pepOG fluorescence polarization; 20S core pre-blocked with epoxomicin; inhibition, % at 20 µM; 0.59% of 360,000 active;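 active = inhibition at 20 µM, scaled to each plate's controls, above about 33%, limit read from the data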
# Myeloid diff 2 – myeloid differentiation induction; 1% of 360,000 active; ER-HoxA9 myeloid progenitors, lysozyme-GFP differentiation, flow cytometry; calls only at 10 µM;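 active = normalized GFP-positive differentiation at or above the plate's own cutoff, the solvent-only control mean plus 3 SD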;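 also: cells exposed to compound for four days before flow analysis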
# HNF4A DNA FP – change in binding of human HNF4 alpha to DNA; HNF4a-FITC DNA binding, fluorescence polarization, 1 h; activity change, % at 10 µM; 0.3% of 360,000 active; AID 1224865; in the data active = activity change above about 30%, passing the limit was not always enough
# TPT1 inhibitor – C. albicans TPT1 enzyme inhibition. recombinant caTPT1, FP RNA substrate dephosphorylation. inhibition, % at 5 µM. 0.81% of 300,000 active;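 active = inhibition above the mean of all tested compounds plus 3 SD, set per screening campaign, cut at about 24% in these data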;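 also: plate controls were DMSO alone for no effect and ferristatin control at 100 nM for full effect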
# CSN deneddyl inh – inhibitors of human CSN-mediated cullin deneddylation; Purified CSN, SCF-Nedd8-OG deneddylation, fluorescence polarization; inhibition, % at 12.5 µM; 0.38% of 360,000 active;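 active = pattern-corrected inhibition above about 35%, with an unprinted fluorescence ratio check between 0.5 and 1.5, limit read from the data, passing the limit was not always enough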;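 also: 0% = enzyme with substrate and 100% = substrate without enzyme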
# Target sequence (Q92905 whole entry, looked up, one chain of several): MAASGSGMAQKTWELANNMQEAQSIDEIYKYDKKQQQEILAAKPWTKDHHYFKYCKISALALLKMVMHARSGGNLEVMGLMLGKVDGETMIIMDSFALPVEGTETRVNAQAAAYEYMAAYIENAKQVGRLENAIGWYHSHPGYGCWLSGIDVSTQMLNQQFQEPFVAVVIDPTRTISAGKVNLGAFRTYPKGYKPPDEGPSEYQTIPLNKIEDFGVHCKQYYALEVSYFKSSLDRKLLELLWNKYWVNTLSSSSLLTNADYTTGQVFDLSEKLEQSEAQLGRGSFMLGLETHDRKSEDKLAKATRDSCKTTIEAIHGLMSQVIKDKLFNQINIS
#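 Material: human Csn5 produced in HEK293T cells; Input: enzyme 0.24 nM; Reagent: SCFSkp2-Nedd8OG substrate at 10 nM final; Dosing: 12.5 µM compound; Incubation: 90 min reaction at room temperature; Detection: fluorescence polarization of the substrate; Evaluation: % inhibition of substrate cleavage by Csn5; Control set: substrate-only high control, full reaction low control.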
# TPT1 inh confirm – TPT1 (C. albicans) inhibition, confirmation; shares compounds with TPT1 inhibitor; recombinant caTPT1, fluorescence polarization, RNase T1 coupled; inhibition, % at 5 µM; 74% of 2,400 active;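 active = inhibition above the primary screen limit, the mean inhibition of all tested compounds plus 3 SD, cut at about 25% in these data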
# RNase T1 inh – counter-screen for TPT1 inhibitors: inhibitors of Aspergillus oryzae RNase T1; shares compounds with TPT1 inhibitor; RNase T1 cleavage, fluorescence polarization, 1536-well; inhibition, % at 5 µM; 83% of 2,400 active;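 active = inhibition above the solvent-only control well mean plus 3 SD, limit set per screening run, cut at about 23% in these data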;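 also: plate controls were DMSO wells with enzyme for no effect and wells without RNase T1 for full effect; inhibitors block cleavage so intact labeled substrate keeps polarization high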
# Target sequence (P00651 whole entry, looked up): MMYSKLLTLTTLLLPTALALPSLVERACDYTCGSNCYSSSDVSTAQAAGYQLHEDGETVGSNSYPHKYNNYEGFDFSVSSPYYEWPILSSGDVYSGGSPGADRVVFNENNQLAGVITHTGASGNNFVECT
# Numbers without * were called inactive; i = inactive; x = no result given; + = active, no number. Shown are actives, neighbours in structure and some others; about 2.3% of the full set was active somewhere.
SMILES,Rpn11 inh,Myeloid diff 2,HNF4A DNA FP,TPT1 inhibitor,CSN deneddyl inh,TPT1 inh confirm,RNase T1 inh
O=C(Cn1cnc2c(nnn2Cc2ccc(F)cc2)c1=O)NCc1ccccc1,-0.2,i,-1.9,-3.4,-5.0,x,x
CCC(Oc1ccccc1)C(=O)Nc1ccc(-c2nnc(-c3ccco3)o2)cc1 (stereo unspecified),5.7,i,6.6,71.3*,-1.0,1.1,6.3
N#C/C(=C\c1ccc(O)c(O)c1)C(=O)Nc1cccc2ncccc12,14.2,i,-29.7,24.4*,-42.5,18.0,26.7*
CCOc1ccc(C2C(C#N)=C(N)Oc3cc(C)n(CCN4CCOCC4)c(=O)c32)cc1OCC (stereo unspecified),-1.4,i,2.1,x,-1.7,x,x
O=C(c1ccco1)N1CCN(C(=O)c2cccc3c2C(=O)N(C2CCCCC2)C3)CC1,-7.4,i,-0.2,26.7*,-6.4,20.4,25.8*
Cc1ccc(NC(=O)COC(=O)CCC(=O)c2cccs2)cc1,4.0,i,1.4,1.8,-2.0,x,x
CCc1ccc(C2C(C#N)=C(N)SC(N)=C2C#N)cc1,x,i,140.5,105.8*,-37.2,73.0*,85.6*
O=C(COC(=O)Cc1n[nH]c(=O)c2ccccc12)Nc1ccc(Cl)cn1,-1.3,i,1.8,x,-4.9,x,x
COc1ccc(/C=N/NC(=O)c2sc3nc(C)cc(C)c3c2N)cc1,0.0,i,1.8,1.6,-2.6,x,x
Cc1cccc2cc(/C=N/Nc3ccc(C(=O)O)cc3)c(Cl)nc12,32.1,i,10.7,25.5*,4.0,41.6*,53.6*
CSc1ccc(C(=O)/C=C/c2ccc(N)cc2)cc1,17.9,i,2.5,1.0,-9.4,x,x
Cn1c(=O)oc2cc(S(=O)(=O)N3CCN(c4cccc(Cl)c4)CC3)ccc21,x,i,16.4,81.2*,15.9,24.1*,33.1*
Cn1c(SCC(=O)NCC2CCCO2)nnc1-c1cccc(NC(=O)c2ccccc2F)c1 (stereo unspecified),-7.0,i,-2.1,31.3*,-0.4,8.5,10.0
COc1ccccc1NC(=O)N(C)C[C@H]1Oc2ncc(C#CCN(C)C)cc2C(=O)N([C@H](C)CO)C[C@H]1C,-6.9,i,-10.0,x,-7.8,x,x
COc1ccccc1C(=O)N1CCN(C(=O)c2oc3ccc(C)cc3c2C)CC1,1.8,i,-3.2,-3.8,6.2,x,x
Oc1c(Cl)cc(Cl)cc1/C=C/c1ccc2cccc(O)c2n1,x,i,10.1,56.1*,32.0,51.5*,59.2*
CN(C)CCNC(=O)/C(=C/c1ccc(-c2ccc(Cl)cc2)o1)NC(=O)c1ccccc1,-9.5,i,-1.8,41.5*,-9.8,8.2,12.2
CN1/C(=C\C(=O)C(F)F)C(C)(C)c2ccccc21,-7.1,i,1.2,-4.0,-4.6,x,x
O=C(/C=C/c1ccc(N2CCC(c3ccccc3)=N2)cc1)c1ccccc1,x,x,x,115.0*,x,118.8*,114.1*
CN(C)c1ccc(/C=N/NC(=O)c2ccc(NC(=O)c3ccccc3)cc2)cc1,1.0,i,3.5,-16.1,5.0,x,x
N#Cc1c(Sc2ncc(C(F)(F)F)cc2Cl)nsc1C/C=N\OCc1ccccc1Br,x,i,17.4,54.7*,24.3,35.1*,37.2*
CSc1nsc(/C=C/Nc2ccc(C)cc2)c1C#N,x,+,96.0,30.9*,16.6,50.5*,59.0*
CCOc1cc(/C=C2\C(=O)ON=C2c2ccccc2)cc(Br)c1O,12.5,x,4.6,39.9*,5.7,137.5*,137.6*
O=C(O)c1cccc(-n2cccc2/C=C2/NC(=O)N(c3ccc(Cl)cc3)C2=O)c1,x,i,-73.7,x,19.1,x,x
O=c1c(O)c(-c2cccs2)oc2ccccc12,-3.2,i,-6.9,24.6*,-1.2,24.8*,36.3*
SMILES,Rpn11 inh,Myeloid diff 2,HNF4A DNA FP,TPT1 inhibitor,CSN deneddyl inh,TPT1 inh confirm,RNase T1 inh
CC(C)n1ncc2c(C(=O)N3CCN(Cc4ccc(Br)s4)CC3)cc(C3CC3)nc21,0.0,i,-3.1,x,-2.6,x,x
COc1ccc(CCNC(=O)[C@H](C)N2C(=O)N3CCc4c([nH]c5ccccc45)[C@@]3(C)C2=O)cc1,0.2,i,-0.8,-3.5,1.8,x,x
COc1ccc(N/C(C)=C/C(=S)Nc2ccccc2)cc1,0.4,i,-2.9,124.7*,15.9,10.0,13.2
CC1=[N+](C)N(c2ccccc2)C(=O)C1N=Cc1c(Cl)cccc1Cl (stereo unspecified),-0.4,i,1.1,132.7*,-1.3,6.7,11.5
CN(C)CCNC(=O)c1c(NC(=O)c2ccccc2)sc2c1CCCC2,-4.1,i,4.2,0.0,-0.1,x,x
Cc1ccc(C(=O)O)cc1-c1ccc(/C=C2\SC(=O)N(CC(=O)Nc3ccccc3)C2=O)o1,19.8,i,6.3,11.7,19.1,x,x
O=C(CSC1=NC2(CCCCCC2)N=C1c1ccccc1)Nc1ccc2c(c1)OCCO2,4.0,i,2.4,0.4,-7.2,x,x
CCN(CC)c1ccc2cc(C(=O)NCc3ccc(F)cc3)c(=N)oc2c1,x,i,64.6,77.6*,7.3,109.3*,108.7*
O=C(O)c1ccccc1SCC(=O)N1CCc2ccccc21,-6.2,i,-2.2,139.2*,-1.0,0.6,3.5
O=C(Cn1c(CO)nc2ccccc21)NCc1ccc2c(c1)OCO2,5.0,i,4.1,-4.5,4.8,x,x
S=c1ncc2[nH]c(=S)[nH]c2[nH]1,3.8,i,-1.7,x,-4.5,x,x
O=C(CN1C(=O)S/C(=C\c2cc(Cl)c(O)c(Cl)c2)C1=O)Nc1ccccc1,x,i,37.8*,95.6*,28.7,99.7*,108.3*
C#CCN1CCc2onc(-c3ccc(Br)cc3)c2C1=O,x,i,5.1,x,-1.3,x,x
CCOc1cc(/C=C2/C(=O)ON=C2C)cc(Br)c1O,24.9,i,3.0,40.0*,9.0,110.6*,121.6*
CN(C)C(CNC(=O)c1cccc(C(F)(F)F)c1)c1ccco1 (stereo unspecified),-2.9,i,1.5,-2.9,6.5,x,x
CN(C)c1ccc(C2C=C(c3ccc(Cl)cc3OC(F)F)Nc3ncnn32)cc1 (stereo unspecified),x,x,34.3,49.5*,23.6,43.0*,55.6*
CN1C(=O)[C@@](O)(c2cn(C)c3ccccc23)c2cc(Br)ccc21,x,i,-1.5,x,-3.1,x,x
COc1cccc(NS(=O)(=O)c2ccc3c(c2)n(C)c(=O)c(=O)n3C)c1,-4.0,i,3.9,-4.8,3.6,x,x
CC(C)=CCC[C@H](C)CC1Cc2[nH]c(=S)[nH]c(=O)c2C(c2ccc(Cl)cc2)O1 (stereo partly specified),x,i,-3.8,x,0.2,x,x
CCOc1ccc(NC(=O)NNC(=O)COc2ccc3ccccc3c2)cc1,-8.0,i,-4.9,0.2,-5.4,x,x
